Reference: paper PMC8230583 (Polymer Chemistry, 2021)

Assay: Critical aggregation concentration by Nile Red fluorimetry
Assay type: physicochemical
Details: ratio of CAC in water to CAC in 150 mM NaCl
Outline: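 Each compound was dissolved in water or 0.15 M NaCl with mild shaking or sonication, and stocks were equilibrated overnight at room temperature. Diluted samples (pH 4.0–5.5) were equilibrated ≥3 h at room temperature. Nile Red was added from a 1 mg ml−1 acetone stock and samples equilibrated 30 min more. Emission (575–740 nm, excitation 550 nm) was recorded to follow the shift of the Nile Red maximum.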

CAC in the presence of salt, times lower than in pure water: 1.2 times
Substance: FDFF
